Reference: ChEMBL document CHEMBL1149349, “Identification of novel pyrazole acid antagonists for the EP1 receptor” (Bioorg Med Chem Lett, 2006)
pIC50, pKi: −log10 of the molar value. ≈ marks a conversion by molar mass, not a printed value.

What was measured:
[1] = biological target: T1, Prostaglandin E2 receptor EP1 subtype (Homo sapiens, UniProt P34995); test: Antagonist activity at EP1 receptor expressed in CHO-K1 cells assessed as inhibition of PGE2-stimulated calcium ion mobilization by FLIPR assay; type: functional, cell-based
T1 sequence (P34995 whole entry): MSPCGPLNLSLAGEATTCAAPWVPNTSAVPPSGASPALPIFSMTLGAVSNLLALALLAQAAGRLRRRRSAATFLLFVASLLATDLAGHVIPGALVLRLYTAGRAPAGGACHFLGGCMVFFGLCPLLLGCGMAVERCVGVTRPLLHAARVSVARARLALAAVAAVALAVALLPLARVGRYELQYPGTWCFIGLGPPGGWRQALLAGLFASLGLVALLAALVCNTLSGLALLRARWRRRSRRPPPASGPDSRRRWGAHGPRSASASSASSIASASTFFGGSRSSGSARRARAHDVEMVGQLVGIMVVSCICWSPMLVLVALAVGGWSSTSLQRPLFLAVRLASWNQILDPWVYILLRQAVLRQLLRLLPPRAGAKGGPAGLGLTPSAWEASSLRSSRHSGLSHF
How it was run: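 Stably EP1- or EP3-transfected CHO-K1 whole cells loaded with the calcium-sensitive dye Fluo-3. Inhibition of PGE₂-evoked intracellular Ca²⁺ mobilisation measured, reported as pKi.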

[2] = biological target: T1, Prostaglandin E2 receptor EP1 subtype; test: Displacement of [3H]PGE2 from EP1 receptor expressed in CHO-K1 cells; type: cell-based
How it was run: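 Membranes from cells expressing the receptor, incubated with test compound and [³H]PGE₂ (3 nM final) for 30 min at 30 °C. Bound radioactivity read by liquid scintillation counting. Values are means of at least four experiments.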

Rattus norvegicus [3] = test: AUC in rat at 3 mg/kg, po; type: ADME, organism-based, Plasma; parameters: dose 3 mg/kg, route oral; conditions: in vivo
How it was run: (§1)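 Oral dosing with drug levels measured in blood. Cmax, Tmax and AUC normalised to dose were derived from the blood concentration–time profile.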

[4] = Solubility at pH 7.4; type: physicochemical; conditions: buffer
Cytochrome P450 2D6 = Cytochrome P450 2D6 (Homo sapiens, UniProt P10635); test: Inhibition of CYP450 2D6; type: ADME
Sequence of Cytochrome P450 2D6 (P10635 whole entry, canonical isoform): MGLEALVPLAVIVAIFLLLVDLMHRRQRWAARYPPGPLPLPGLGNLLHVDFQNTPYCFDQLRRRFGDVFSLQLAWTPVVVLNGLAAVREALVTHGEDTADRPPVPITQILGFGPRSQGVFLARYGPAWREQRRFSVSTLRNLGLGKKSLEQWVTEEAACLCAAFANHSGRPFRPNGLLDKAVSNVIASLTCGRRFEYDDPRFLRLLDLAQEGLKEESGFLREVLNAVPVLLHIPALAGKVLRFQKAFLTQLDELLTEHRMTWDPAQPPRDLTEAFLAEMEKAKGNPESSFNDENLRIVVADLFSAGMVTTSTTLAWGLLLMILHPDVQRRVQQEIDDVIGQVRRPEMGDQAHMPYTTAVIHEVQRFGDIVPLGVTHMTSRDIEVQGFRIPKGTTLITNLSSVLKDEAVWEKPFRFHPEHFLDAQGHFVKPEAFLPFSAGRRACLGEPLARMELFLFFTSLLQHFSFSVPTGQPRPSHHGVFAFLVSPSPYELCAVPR
How it was run: (§2)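 In vitro CYP450 inhibition run by the Gentest protocol, with IC₅₀ determined for each isoform.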

[5] = Distribution coefficient, log D at pH 7.4; type: physicochemical; conditions: octanol/water
Liver microsomes [6] = test: Intrinsic clearance in rat liver microsome; type: ADME
Cytochrome P450 1A2 = biological target: T2, Cytochrome P450 1A2 (Homo sapiens, UniProt P05177); test: Inhibition of CYP450 1A2; type: ADME; how it was run: as §2
T2 sequence (P05177 whole entry): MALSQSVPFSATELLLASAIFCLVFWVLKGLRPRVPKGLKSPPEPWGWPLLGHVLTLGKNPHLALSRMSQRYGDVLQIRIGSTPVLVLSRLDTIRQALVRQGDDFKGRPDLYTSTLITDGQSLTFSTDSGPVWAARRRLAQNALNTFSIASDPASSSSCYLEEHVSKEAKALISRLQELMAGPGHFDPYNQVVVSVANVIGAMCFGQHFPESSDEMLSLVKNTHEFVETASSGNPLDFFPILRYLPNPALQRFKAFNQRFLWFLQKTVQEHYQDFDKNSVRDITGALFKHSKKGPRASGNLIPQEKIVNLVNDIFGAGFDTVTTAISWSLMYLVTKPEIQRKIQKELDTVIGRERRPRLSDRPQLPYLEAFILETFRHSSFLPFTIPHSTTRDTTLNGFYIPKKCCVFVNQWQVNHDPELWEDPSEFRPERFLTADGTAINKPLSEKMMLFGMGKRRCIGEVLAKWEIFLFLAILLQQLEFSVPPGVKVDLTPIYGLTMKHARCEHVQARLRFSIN

[7] = Cmax in rat at 3 mg/kg, po; type: ADME, organism-based; parameters: dose 3 mg/kg, route oral; conditions: in vivo; how it was run: as §1
Rattus norvegicus [8] = organism: Rattus norvegicus; test: Activity against Freund's complete adjuvant-induced inflammatory pain in rat; type: functional
Cytochrome P450 2C9 = Cytochrome P450 2C9 (Homo sapiens, UniProt P11712); test: Inhibition of CYP450 2C9; type: ADME; how it was run: as §2
Sequence of Cytochrome P450 2C9 (P11712 whole entry): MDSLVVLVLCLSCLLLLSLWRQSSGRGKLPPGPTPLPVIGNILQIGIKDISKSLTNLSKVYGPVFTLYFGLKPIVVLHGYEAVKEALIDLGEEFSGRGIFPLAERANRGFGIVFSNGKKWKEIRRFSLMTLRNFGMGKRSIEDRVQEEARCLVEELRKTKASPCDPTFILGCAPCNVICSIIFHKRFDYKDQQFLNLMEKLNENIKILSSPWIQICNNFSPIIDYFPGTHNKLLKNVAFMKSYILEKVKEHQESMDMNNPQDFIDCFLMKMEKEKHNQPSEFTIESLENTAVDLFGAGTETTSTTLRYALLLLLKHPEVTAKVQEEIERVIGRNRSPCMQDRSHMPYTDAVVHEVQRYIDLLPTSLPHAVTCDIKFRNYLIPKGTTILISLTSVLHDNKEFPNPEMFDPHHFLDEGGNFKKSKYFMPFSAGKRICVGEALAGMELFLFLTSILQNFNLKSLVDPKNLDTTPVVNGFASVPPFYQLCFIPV

Liver microsomes [9] = test: Intrinsic clearance in human liver microsome; type: ADME
Rattus norvegicus [10] = test: AUC/dose in rat at 3 mg/kg, po; type: ADME, organism-based, Plasma; parameters: dose 3 mg/kg, route oral; conditions: in vivo; how it was run: as §1
[11] = Tmax in rat at 3 mg/kg, po; type: ADME, organism-based; parameters: dose 3 mg/kg, route oral; conditions: in vivo; how it was run: as §1
Cytochrome P450 3A4 = Cytochrome P450 3A4 (Homo sapiens, UniProt P08684); test: Inhibition of CYP450 3A4; type: ADME; how it was run: as §2
Sequence of Cytochrome P450 3A4 (P08684 whole entry): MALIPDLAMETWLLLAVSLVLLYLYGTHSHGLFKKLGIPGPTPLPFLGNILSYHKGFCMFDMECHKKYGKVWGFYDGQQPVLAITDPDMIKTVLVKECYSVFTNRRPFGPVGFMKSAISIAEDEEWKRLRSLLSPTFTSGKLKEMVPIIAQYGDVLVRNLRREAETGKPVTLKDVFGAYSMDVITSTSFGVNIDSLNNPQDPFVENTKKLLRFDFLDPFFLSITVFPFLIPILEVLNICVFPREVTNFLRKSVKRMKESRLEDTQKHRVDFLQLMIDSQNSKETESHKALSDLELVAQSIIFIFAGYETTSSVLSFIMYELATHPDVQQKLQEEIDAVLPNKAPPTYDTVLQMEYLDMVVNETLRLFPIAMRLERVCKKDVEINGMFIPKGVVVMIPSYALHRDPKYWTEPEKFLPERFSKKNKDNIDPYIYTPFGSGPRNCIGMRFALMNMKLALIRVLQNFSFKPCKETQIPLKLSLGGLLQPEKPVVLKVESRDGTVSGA

Cytochrome P450 2C19 = Cytochrome P450 2C19 (Homo sapiens, UniProt P33261); test: Inhibition of CYP450 2C19; type: ADME; how it was run: as §2
Sequence of Cytochrome P450 2C19 (P33261 whole entry): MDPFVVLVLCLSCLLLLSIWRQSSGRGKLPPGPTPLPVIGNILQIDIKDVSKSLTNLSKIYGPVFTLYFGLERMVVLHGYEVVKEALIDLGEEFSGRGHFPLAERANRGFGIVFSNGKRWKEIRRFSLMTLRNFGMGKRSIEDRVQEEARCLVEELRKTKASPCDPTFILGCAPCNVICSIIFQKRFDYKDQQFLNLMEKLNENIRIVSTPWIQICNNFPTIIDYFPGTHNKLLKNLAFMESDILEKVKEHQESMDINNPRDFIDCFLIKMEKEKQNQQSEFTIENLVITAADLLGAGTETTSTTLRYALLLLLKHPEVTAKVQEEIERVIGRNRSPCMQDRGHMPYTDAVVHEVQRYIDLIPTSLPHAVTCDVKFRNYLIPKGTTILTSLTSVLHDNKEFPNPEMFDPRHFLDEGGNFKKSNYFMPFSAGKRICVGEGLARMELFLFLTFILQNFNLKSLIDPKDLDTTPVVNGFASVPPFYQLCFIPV

[12] = biological target: Prostaglandin E2 receptor EP3 subtype (Homo sapiens) (UniProt P43115); test: Inhibition of PGE2-induced intracellular Ca2+ mobilisation (FLIPR) at EP3 receptor expressed in CHO-K1 cells
Sequence of Prostaglandin E2 receptor EP3 subtype (Homo sapiens) (P43115 whole entry, looked up): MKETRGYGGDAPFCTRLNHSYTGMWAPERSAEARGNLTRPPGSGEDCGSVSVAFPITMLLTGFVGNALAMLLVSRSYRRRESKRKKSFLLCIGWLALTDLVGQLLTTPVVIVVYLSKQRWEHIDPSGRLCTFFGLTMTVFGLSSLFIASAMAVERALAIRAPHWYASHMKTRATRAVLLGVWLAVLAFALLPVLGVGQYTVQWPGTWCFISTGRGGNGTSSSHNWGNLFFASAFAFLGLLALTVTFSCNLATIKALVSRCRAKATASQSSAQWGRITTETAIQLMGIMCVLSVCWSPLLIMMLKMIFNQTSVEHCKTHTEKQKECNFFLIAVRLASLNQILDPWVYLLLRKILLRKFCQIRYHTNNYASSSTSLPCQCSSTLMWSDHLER

Compound	pKi [1]	pIC50 [2]	also measured
COc1ccccc1COc1ccc(Br)cc1Cn1nc(C(=O)O)cc1C	7.16		
CCCCc1cc(C(=O)O)nn1Cc1cc(Br)ccc1OCc1ccccc1	6.01		
Cc1cccc(COc2ccc(Br)cc2Cn2nc(C(=O)O)cc2C)c1	6.28	6.90	
O=C(O)c1cncn1Cc1cc(Br)ccc1OCc1ccccc1	< 5.70		
Cc1cc(C(=O)O)nn1Cc1cc(Br)ccc1OCc1ccccc1	7.82	8.19	AUC (Rattus norvegicus [3]): 16.3 µM·h; solubility [4]: 850 µg/mL (≈ 2120 µM); pIC50 (Cytochrome P450 2D6): < 4.00; logD [5]: 1.15; CL (Liver microsomes [6]): < 0.5 mL/min/g; pIC50 (Cytochrome P450 1A2): 4.68; Cmax [7]: 5.69 µM; ED50 (Rattus norvegicus [8]): 1.3 mg/kg; pIC50 (Cytochrome P450 2C9): < 4.00; CL (Liver microsomes [9]): 0.6 mL/min/g; AUC/dose (Rattus norvegicus [10]): 124 kg·min/L; Tmax [11]: 30 min; pIC50 (Cytochrome P450 3A4): < 4.00; pIC50 (Cytochrome P450 2C19): < 4.00
O=C(O)c1ccn(Cc2cc(Br)ccc2OCc2ccccc2)n1	7.26	8.01	
CC(=O)Nc1cc(C(=O)O)nn1Cc1cc(Br)ccc1OCc1ccccc1	< 5.70		
O=C(O)c1nn(Cc2cc(Br)ccc2OCc2ccccc2)cc1F	6.16	6.91	
Cc1cc(C(=O)O)nn1Cc1ccccc1OCc1ccc(Cl)cc1Cl	8.08		pKi [12]: < 5.70
O=C(O)c1nn(Cc2cc(Br)ccc2OCc2ccccc2)cc1CO	< 5.70	6.17	
O=C(O)c1nn(Cc2cc(Br)ccc2OCc2ccccc2)cc1Cl	< 5.70		
O=C(O)c1cc(-c2cccs2)n(Cc2cc(Br)ccc2OCc2ccccc2)n1	6.21	6.71	
Cc1cc(C(=O)O)nn1Cc1cc(F)ccc1OCc1ccc(F)cc1F	8.10		pKi [12]: < 5.70
Cc1cc(C(=O)O)nn1Cc1cc(Br)ccc1OCc1ccc(F)cc1F	8.58	9.28	
Cc1cc(C(=O)O)nn1Cc1cc(Br)ccc1OCc1ccc(Cl)cc1Cl	9.31	9.88	
O=C(O)c1ccnn1Cc1cc(Br)ccc1OCc1ccccc1	< 5.70		
Cc1cc(C(=O)O)nn1Cc1cc(Br)ccc1OCc1ccc(Cl)cc1	8.06	8.06	
O=C(O)c1cnn(Cc2cc(Br)ccc2OCc2ccccc2)c1	< 5.70		
O=C(O)c1cn(Cc2cc(Br)ccc2OCc2ccccc2)cn1	< 5.70		
Cc1cc(C(=O)O)nn1Cc1cc(Br)ccc1OCc1ccc(F)cc1	7.93	8.13	

Compound	pKi [1]	pIC50 [2]	also measured
Cc1cc(C(=O)O)nn1Cc1cc(Br)ccc1OCc1c(F)cccc1F	6.98	7.83	
Cc1cc(C(=O)O)nn1Cc1cc(Br)ccc1OCc1cccc(Cl)c1	6.37	6.94	
Cc1cc(C(=O)O)nn1Cc1cc(Br)ccc1OCc1ccc(Cl)c(C(F)(F)F)c1	< 5.70	6.24	
O=C(O)c1nn(Cc2cc(Br)ccc2OCc2ccccc2)cc1Br	< 5.70	6.34	
Cc1cc(C(=O)O)nn1Cc1cc(Br)ccc1OCc1ccc(C(F)(F)F)cc1	7.01	7.45	
Cc1cc(C(=O)O)nn1Cc1cc(Cl)ccc1OCc1ccc(Cl)cc1Cl	9.26		pKi [12]: < 5.70
O=C(O)c1cccc(-c2sccc2-c2cc(Cl)ccc2OCc2ccccc2)c1	8.90	8.45	
O=C(O)c1nn(Cc2cc(Br)ccc2OCc2ccccc2)cc1C(F)(F)F	< 5.70	5.59	
Cc1cc(C(=O)O)nn1Cc1cc(Br)ccc1OCc1cc(C(F)(F)F)cc(C(F)(F)F)c1	< 5.70	5.28	
Cc1cc(C(=O)O)nn1Cc1cc(Br)ccc1OCc1cccc([N+](=O)[O-])c1	6.47		
Cc1cn(Cc2cc(Br)ccc2OCc2ccccc2)nc1C(=O)O	5.87	6.37	
Cc1cc(C(=O)O)nn1Cc1cc(Cl)ccc1OCc1ccc(F)cc1F	8.95		pKi [12]: < 5.70
Cc1cc(C(=O)O)nn1Cc1cc(F)ccc1OCc1ccc(Cl)cc1Cl	7.69		
Cc1cc(C(=O)O)nn1Cc1cc(Br)ccc1OCc1ccc(C(C)(C)C)cc1	< 5.70	5.91	
Cc1cc(C(=O)O)nn1Cc1cc(Br)ccc1OCc1cc(Cl)cc(Cl)c1	5.95		
Cc1cc(C(=O)O)nn1Cc1cc(Br)ccc1OCc1cccc(Br)c1	6.89	7.75	
Cc1cc(C(=O)O)nn1Cc1cc(Br)ccc1OCc1ccccc1Cl	7.54	8.50	
O=C(O)c1cn(Cc2cc(Br)ccc2OCc2ccccc2)nn1	< 5.70		
Cc1cc(C(=O)O)nn1Cc1cc(Br)ccc1OCc1cccc(C(F)(F)F)c1	5.96	6.51	
